The text below walks through data of ChEMBL document CHEMBL3751740, “New MKLP-2 inhibitors in the paprotrain series: Design, synthesis and biological evaluations” (Bioorg Med Chem, 2016).

For assay [1], the target named is T1, Kinesin-like protein KIF11 (Homo sapiens) (UniProt P52732).
T1 sequence (whole entry): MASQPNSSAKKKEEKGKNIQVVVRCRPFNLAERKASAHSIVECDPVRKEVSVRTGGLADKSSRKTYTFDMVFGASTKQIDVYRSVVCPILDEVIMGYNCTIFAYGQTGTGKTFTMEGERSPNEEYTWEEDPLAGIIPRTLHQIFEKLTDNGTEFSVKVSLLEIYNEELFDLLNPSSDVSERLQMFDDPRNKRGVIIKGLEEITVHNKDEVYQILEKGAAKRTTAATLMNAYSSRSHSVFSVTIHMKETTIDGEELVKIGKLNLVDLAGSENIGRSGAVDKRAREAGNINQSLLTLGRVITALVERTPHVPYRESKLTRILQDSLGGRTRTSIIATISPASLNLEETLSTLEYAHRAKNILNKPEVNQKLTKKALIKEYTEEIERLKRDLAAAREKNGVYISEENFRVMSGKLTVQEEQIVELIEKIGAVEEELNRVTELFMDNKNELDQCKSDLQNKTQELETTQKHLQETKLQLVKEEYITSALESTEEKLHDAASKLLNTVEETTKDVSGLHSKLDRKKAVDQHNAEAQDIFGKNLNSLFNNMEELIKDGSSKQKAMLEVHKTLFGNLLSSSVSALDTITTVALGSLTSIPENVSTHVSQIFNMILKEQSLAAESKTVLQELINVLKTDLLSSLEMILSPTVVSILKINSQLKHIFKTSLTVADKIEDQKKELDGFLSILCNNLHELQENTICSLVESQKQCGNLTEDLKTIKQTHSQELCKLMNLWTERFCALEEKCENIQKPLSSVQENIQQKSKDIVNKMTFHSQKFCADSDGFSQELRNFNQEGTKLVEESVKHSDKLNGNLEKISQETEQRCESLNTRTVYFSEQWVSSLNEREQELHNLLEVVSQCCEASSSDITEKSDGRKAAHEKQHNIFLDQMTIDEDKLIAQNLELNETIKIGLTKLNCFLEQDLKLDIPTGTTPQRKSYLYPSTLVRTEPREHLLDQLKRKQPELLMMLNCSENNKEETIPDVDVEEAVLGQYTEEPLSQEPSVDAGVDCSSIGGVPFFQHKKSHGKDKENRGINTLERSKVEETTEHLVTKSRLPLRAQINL
Description: Inhibition of porcine brain microtubule-stimulated human recombinant GST-tagged Eg5 ATPase activity at 1 mM by microplate reader in presence of Mg2+ ATP relative to control. The gist of the method: (§1)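 Motor domain at 15 µM final, in 7.5 mM PIPES-NaOH pH 7.0 with […], 10 µM Taxol, ELIPA 1 and 2 reagents and 1.25 mg/mL microtubules. AMP-PNP, a slowly hydrolysable ATP analog and general ATPase inhibitor, tested at 1 mM. Reaction started with 1 mM Mg2+ATP at 22 °C and read kinetically at 360 nm. Run in triplicate.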

Assay [2] deals with T2, Kinesin-like protein KIF3C (Homo sapiens) (UniProt O14782).
T2 sequence (whole entry): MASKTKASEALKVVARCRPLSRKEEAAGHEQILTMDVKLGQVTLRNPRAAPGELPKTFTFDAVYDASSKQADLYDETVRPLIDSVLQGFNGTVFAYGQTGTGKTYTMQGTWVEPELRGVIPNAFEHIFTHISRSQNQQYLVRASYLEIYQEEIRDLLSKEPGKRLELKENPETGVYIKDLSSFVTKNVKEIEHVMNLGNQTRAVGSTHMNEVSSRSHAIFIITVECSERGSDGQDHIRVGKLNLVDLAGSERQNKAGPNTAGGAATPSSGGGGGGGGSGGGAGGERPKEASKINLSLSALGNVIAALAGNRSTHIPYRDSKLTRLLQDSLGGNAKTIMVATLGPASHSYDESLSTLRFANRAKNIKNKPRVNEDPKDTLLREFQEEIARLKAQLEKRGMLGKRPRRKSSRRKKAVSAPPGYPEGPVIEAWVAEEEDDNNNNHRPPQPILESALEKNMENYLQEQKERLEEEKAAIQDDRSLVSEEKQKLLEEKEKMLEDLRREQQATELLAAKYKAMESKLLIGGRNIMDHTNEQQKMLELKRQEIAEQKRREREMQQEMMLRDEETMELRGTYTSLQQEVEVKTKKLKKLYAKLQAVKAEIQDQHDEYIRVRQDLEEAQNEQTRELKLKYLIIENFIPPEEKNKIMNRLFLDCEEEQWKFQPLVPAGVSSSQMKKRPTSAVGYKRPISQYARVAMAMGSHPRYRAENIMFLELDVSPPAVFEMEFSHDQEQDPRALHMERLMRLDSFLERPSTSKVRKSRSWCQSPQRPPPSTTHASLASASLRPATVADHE
As to the kind of experiment: Inhibition of porcine brain microtubule-stimulated human recombinant GST-tagged KIF3C ATPase activity at 1 mM by microplate reader in presence of Mg2+ ATP relative to control. In a few lines: as §1

Assay [3] in a line: Growth inhibition of human MIAPaCa2 cells incubated for 4 days by WST-1 assay. Type of assay: functional. The conditions noted are these: MIA PaCa-2, 96 h. The gist of the method: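 Cells were kept at 37 °C under 5% CO2 and plated on day 0 at 500–5000 cells/well. On day 1 they received ten concentrations from 0.0025 to 50 µM (final), in triplicate. On day 4 WST-1 was added, followed by 30 min–4 h incubation and absorbance at 450 nm. GI50 is the concentration killing 50% of cells.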

Molecules are shown by their SMILES.

Take `Nc1ncnc2c1ncn2[C@@H]1O[C@H](COP(=O)(O)OP(=O)(O)NP(=O)(O)O)[C@@H](O)[C@H]1O`: the inhibition in assay [1] and in assay [2] was more than 30% each time.

For the compound `COc1ccc2[nH]cc(/C(C#N)=C/c3cccnc3)c2c1`, growth in assay [3] was halved (GI50) at 5.5 µM. That is a single-digit micromolar value.
